As usually defined, the Ki is the equilibrium dissociation constant of an inhibitor or competing ligand from its target. Low values mean higher affinity, high ones lower affinity.

Calls of active or inactive are those of the source. No cut-off for these calls is given here.

Assay [1] has as its target Growth hormone secretagogue receptor type 1 (Homo sapiens, UniProt Q92847). The experiment in a line: Inhibition of [125I]Ghrelin binding to human Ghrelin receptor expressed in CHO-K1 cells after 60 mins by liquid scintillation spectrometry. It is filed as cell-based. The gist of the method: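 Membranes from CHO-K1 cells stably expressing human GHSR, prepared in modified HEPES pH 7.4. 0.25 mg membrane incubated with 0.03 nM [125I]human ghrelin for 60 min at 25°C; nonspecific binding with […]. Filter-bound radioactivity counted by liquid scintillation. Duplicates at multiple concentrations; one-site competition fit for IC50, Ki by Cheng-Prusoff.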

For assay [2], the target named is Growth hormone secretagogue receptor type 1 (Mus musculus) (UniProt Q99P50). The experiment in a line: Binding affinity to mouse Ghrelin receptor in mouse hypothalamus after 90 mins in presence of receptor antagonist (S)-6-(4-Fluorophenoxy)-3-(piperidin-3-ylmethyl)-2-o-tolylquinazolin-4(3H)-one. The settings on record: tested as the 11C-labelled form.
Chain of Growth hormone secretagogue receptor type 1 (Mus musculus) (Q99P50 whole entry, looked up): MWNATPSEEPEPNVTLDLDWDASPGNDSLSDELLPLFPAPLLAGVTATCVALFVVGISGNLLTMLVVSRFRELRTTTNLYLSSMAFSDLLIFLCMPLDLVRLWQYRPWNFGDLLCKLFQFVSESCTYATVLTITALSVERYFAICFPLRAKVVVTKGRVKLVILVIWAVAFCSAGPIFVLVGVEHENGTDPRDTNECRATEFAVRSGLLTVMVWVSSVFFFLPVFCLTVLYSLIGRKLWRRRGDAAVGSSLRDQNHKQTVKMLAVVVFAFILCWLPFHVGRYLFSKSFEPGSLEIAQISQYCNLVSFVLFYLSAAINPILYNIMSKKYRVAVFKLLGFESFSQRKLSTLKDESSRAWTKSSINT

Chain of Growth hormone secretagogue receptor type 1 (Q92847 whole entry): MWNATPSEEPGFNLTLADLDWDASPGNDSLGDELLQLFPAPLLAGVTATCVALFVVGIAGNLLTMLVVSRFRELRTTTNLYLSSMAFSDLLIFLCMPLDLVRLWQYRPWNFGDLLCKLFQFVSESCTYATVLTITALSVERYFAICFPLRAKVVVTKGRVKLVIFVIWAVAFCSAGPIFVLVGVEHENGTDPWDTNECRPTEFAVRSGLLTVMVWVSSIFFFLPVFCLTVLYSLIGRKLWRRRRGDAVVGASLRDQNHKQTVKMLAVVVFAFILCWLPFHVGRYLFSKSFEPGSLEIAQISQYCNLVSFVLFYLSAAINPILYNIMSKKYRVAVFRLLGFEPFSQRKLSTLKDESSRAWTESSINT

Regarding `Cc1ccccc1-c1nc2ccc(Oc3ccc(F)cc3)cc2c(=O)n1C[C@H]1CCCN(C)C1`, the Ki in assay [1] was found to be 22 nM. In assay [2], the result was Active.

For the origin of these results see ChEMBL document CHEMBL1765047, “Synthesis and in vivo evaluation of (S)-6-(4-fluorophenoxy)-3-((1-[11C]methylpiperidin-3-yl)methyl)-2-o-tolylquinazolin-4(3H)-one, a potential PET tracer for growth hormone secretagogue receptor (GHSR)” (Bioorg Med Chem, 2011).
